Laboratory results reported in ChEMBL document CHEMBL4011603, “Synthesis of clarithromycin ketolides chemically modified at the unreactive C10-methyl group” (2017).
Values after ≈ are worked out from the molar mass of the structure shown.

Assays:
[1] = test system: Streptococcus pneumoniae; experiment: Antibacterial activity against Streptococcus pneumoniae ATCC 4961 by broth microdilution method; type: functional
Summary of the method: (§1)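 Standard broth microdilution; the endpoint is the minimal inhibitory concentration, reported in μg/mL. Clarithromycin is the reference macrolide. Strains are respiratory-pathogen isolates of S. pneumoniae and S. aureus.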

[2] = test system: Streptococcus pneumoniae; experiment: Antibacterial activity against macrolide-resistant Streptococcus pneumoniae BAA1402 expressing mef gene by broth microdilution method; type: functional
Summary of the method: (§2)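 Standard broth microdilution for MIC against respiratory-pathogen strains, reported in μg/mL, with clarithromycin included as the reference macrolide.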

[3] = test system: Streptococcus pneumoniae; experiment: Antibacterial activity against macrolides/lincosamides/streptogramines resistant Streptococcus pneumoniae 3914 by broth microdilution method; type: functional; summary of the method: as §2
[4] = test system: Staphylococcus aureus; experiment: Antibacterial activity against Staphylococcus aureus ATCC 29213 by broth microdilution method; type: functional; summary of the method: as §1
[5] = test system: Staphylococcus aureus; experiment: Antibacterial activity against macrolide-resistant Staphylococcus aureus BAA976 expressing mef gene by broth microdilution method; type: functional; summary of the method: as §2
[6] = test system: Staphylococcus aureus; experiment: Antibacterial activity against inducibly macrolides/lincosamides/streptogramines-resistant Staphylococcus aureus BAA977 expressing erm gene by broth microdilution method; type: functional; summary of the method: as §2
[7] = test system: Staphylococcus aureus; experiment: Antibacterial activity against constitutively macrolides/lincosamides/streptogramines-resistant Staphylococcus aureus ND048910 expressing erm gene by broth microdilution method; type: functional; summary of the method: as §2
[8] = test system: Streptococcus pneumoniae; experiment: Antibacterial activity against macrolides/lincosamides/streptogramines-resistant Streptococcus pneumoniae BAA1407 expressing mef and erm genes by broth microdilution method

| Compound | MIC [1] [µg/mL] | MIC [2] [µg/mL] | MIC [3] [µg/mL] | MIC [4] [µg/mL] | MIC [5] [µg/mL] | MIC [6] [µg/mL] | MIC [7] [µg/mL] | MIC [8] [µg/mL] |
| --- | --- | --- | --- | --- | --- | --- | --- | --- |
| CC[C@H]1OC(=O)[C@H](C)C(=O)[C@H](C)[C@@H](O[C@@H]2O[C@H](C)C[C@H](N(C)C)[C@H]2OC(C)=O)[C@](C)(OC)C[C@@H](C)C(=O)[C@]2(CC=NN2)[C@H]2NC(=O)O[C@]12C | 0.06 (≈ 0.0864 µM) | 0.25 (≈ 0.36 µM) | 16 (≈ 23 µM) | 2 (≈ 2.88 µM) | 2 (≈ 2.88 µM) | 2 (≈ 2.88 µM) | > 128 | 64 (≈ 92.1 µM) |
| CC[C@H]1OC(=O)[C@H](C)C(=O)[C@H](C)[C@@H](O[C@@H]2O[C@H](C)C[C@H](N(C)C)[C@H]2O)[C@](C)(OC)C[C@@H](C)C(=O)[C@H](CNCc2ccccc2)[C@H]2N(C)C(=O)O[C@]12C | 0.25 (≈ 0.342 µM) | 1 (≈ 1.37 µM) | < 128 | 16 (≈ 21.9 µM) | 32 (≈ 43.7 µM) | 16 (≈ 21.9 µM) | > 64 | 64 (≈ 87.4 µM) |
| CC[C@H]1OC(=O)[C@H](C)C(=O)[C@H](C)[C@@H](O[C@@H]2O[C@H](C)C[C@H](N(C)C)[C@H]2OC(C)=O)[C@](C)(OC)C[C@@H](C)C(=O)[C@H](CNCc2ccccc2)[C@H]2NC(=O)O[C@@]21C | < 0.007 | < 0.0072 | 64 (≈ 84.2 µM) | 0.25 (≈ 0.329 µM) | 0.5 (≈ 0.658 µM) | 1 (≈ 1.32 µM) | > 64 |  |
| CCOC(=O)C(C[C@H]1C(=O)[C@H](C)C[C@@](C)(OC)[C@H](O[C@@H]2O[C@H](C)C[C@H](N(C)C)[C@H]2OC(C)=O)[C@@H](C)C(=O)[C@@H](C)C(=O)O[C@H](CC)[C@@]2(C)OC(=O)N[C@H]12)C(=O)OCC | 0.06 (≈ 0.0738 µM) | 0.125 (≈ 0.154 µM) | 4 (≈ 4.92 µM) | 0.25 (≈ 0.308 µM) | 0.5 (≈ 0.615 µM) | 0.5 (≈ 0.615 µM) | > 128 | 128 (≈ 157 µM) |
| C=C1C(=O)[C@H](C)C[C@@](C)(OC)[C@H](O[C@@H]2O[C@H](C)C[C@H](N(C)C)[C@H]2OC(C)=O)[C@@H](C)C(=O)[C@@H](C)C(=O)O[C@H](CC)[C@@]2(C)OC(=O)N(Cc3ccccc3)[C@H]12 | < 0.07 | 0.125 (≈ 0.168 µM) | 2 (≈ 2.69 µM) | 1 (≈ 1.35 µM) | 2 (≈ 2.69 µM) | 2 (≈ 2.69 µM) | 64 (≈ 86.1 µM) | 64 (≈ 86.1 µM) |
| CC[C@H]1OC(=O)[C@H](C)C(=O)[C@H](C)[C@@H](O[C@@H]2O[C@H](C)C[C@H](N(C)C)[C@H]2OC(C)=O)[C@](C)(OC)C[C@@H](C)C(=O)[C@H](CNCc2cccnc2)[C@H]2NC(=O)O[C@@]21C | 0.015 (≈ 0.0197 µM) | 0.06 (≈ 0.0789 µM) | 4 (≈ 5.26 µM) | 1 (≈ 1.31 µM) | 2 (≈ 2.63 µM) | 4 (≈ 5.26 µM) | > 64 | 64 (≈ 84.1 µM) |
| CC[C@H]1OC(=O)[C@H](C)[C@@H](O)[C@H](C)[C@@H](O[C@@H]2O[C@H](C)C[C@H](N(C)C)[C@H]2OC(C)=O)[C@](C)(OC)C[C@@H](C)C(=O)/C(Cc2ccccc2)=C/[C@]1(C)O | 0.25 (≈ 0.362 µM) | 0.5 (≈ 0.725 µM) | 64 (≈ 92.8 µM) | 16 (≈ 23.2 µM) | 16 (≈ 23.2 µM) | 32 (≈ 46.4 µM) | > 64 | > 64 |
| C=C1C(=O)[C@H](C)C[C@@](C)(OC)[C@H](O[C@@H]2O[C@H](C)C[C@H](N(C)C)[C@H]2OC(C)=O)[C@@H](C)C(=O)[C@@H](C)C(=O)O[C@H](CC)[C@@]2(C)OC(=O)N[C@H]12 | 1 (≈ 1.53 µM) | 2 (≈ 3.06 µM) | 128 (≈ 196 µM) | 32 (≈ 49 µM) | 64 (≈ 98 µM) | 64 (≈ 98 µM) | > 64 | > 64 |
| CC[C@H]1OC(=O)[C@H](C)[C@@H](O[C@H]2C[C@@](C)(OC)[C@@H](O)[C@H](C)O2)[C@H](C)[C@@H](O[C@@H]2O[C@H](C)C[C@H](N(C)C)[C@H]2O)[C@](C)(OC)C[C@@H](C)C(=O)[C@H](C)[C@@H](O)[C@]1(C)O [CLARITHROMYCIN] | 0.015 (≈ 0.0201 µM) | 2 (≈ 2.67 µM) | > 16 | 0.125 (≈ 0.167 µM) | 64 (≈ 85.6 µM) | > 64 | > 64 | > 8 |
